Results reported in ChEMBL document CHEMBL1140069, “In vitro antifungal activity of polyfunctionalized 2-(hetero)arylquinolines prepared through imino Diels-Alder reactions” (2008).
In brackets after ≈: the same amount, converted by molar mass.

Experiments:
Format in all cases: functional
[1] = test system: Trichophyton mentagrophytes; assay: Antifungal activity against Trichophyton mentagrophytes C539 isolate; conditions: read-out: MIC100
[2] = test system: Trichophyton mentagrophytes; assay: Antifungal activity against Trichophyton mentagrophytes C943 isolate; conditions: read-out: MIC100
Trichophyton rubrum [3] = assay: Antifungal activity against Trichophyton rubrum C133 isolate; conditions: read-out: MIC100
Trichophyton rubrum [4] = assay: Antifungal activity against Trichophyton rubrum C137 isolate; conditions: read-out: MIC100
[5] = test system: Trichophyton mentagrophytes; assay: Antifungal activity against Trichophyton mentagrophytes C131 isolate; conditions: read-out: MIC100
Trichophyton rubrum [6] = assay: Antifungal activity against Trichophyton rubrum C110 after 48 hrs by broth microdilution technique
In short: (§1)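 CLSI broth microdilution: M-27 A2 for yeasts and M-38 A for filamentous fungi. Medium is RPMI-1640 buffered to pH 7.0 with MOPS. Compound is diluted twofold from 250 to 0.98, final DMSO ≤2%. Inoculum is 1–5 × 10³ CFU/mL. Plates are incubated at 35 °C in a moist, dark chamber and read visually at 48 h. MIC100 is the lowest concentration giving total growth inhibition versus drug-free control.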

[7] = test system: Trichophyton mentagrophytes; assay: Antifungal activity against Trichophyton mentagrophytes C364 isolate; conditions: read-out: MIC100
Nannizzia gypsea = assay: Antifungal activity against Microsporum gypseum C115 after 48 hrs by broth microdilution technique; in short: as §1
Candida albicans = assay: Antifungal activity against Candida albicans ATCC 10231 after 48 hrs by broth microdilution technique; conditions: ATCC 10231, 48 h; in short: as §1
Aspergillus flavus = assay: Antifungal activity against Aspergillus flavus ATCC 9170 after 48 hrs by broth microdilution technique; conditions: ATCC 9170, 48 h; in short: as §1
Cryptococcus neoformans = assay: Antifungal activity against Cryptococcus neoformans ATCC 32264 after 48 hrs by broth microdilution technique; conditions: ATCC 32264, 48 h; in short: as §1
[8] = test system: Trichophyton mentagrophytes; assay: Antifungal activity against Trichophyton mentagrophytes C132 isolate; conditions: read-out: MIC100
[9] = test system: Trichophyton mentagrophytes; assay: Antifungal activity against Trichophyton mentagrophytes ATCC 9972 after 48 hrs by broth microdilution technique; conditions: ATCC 9972, 48 h; in short: as §1
Trichophyton rubrum [10] = assay: Antifungal activity against Trichophyton rubrum C135 isolate; conditions: read-out: MIC100
Saccharomyces cerevisiae = assay: Antifungal activity against Saccharomyces cerevisiae ATCC 9763 after 48 hrs by broth microdilution technique; conditions: ATCC 9763, 48 h; in short: as §1
Trichophyton rubrum [11] = assay: Antifungal activity against Trichophyton rubrum C136 isolate; conditions: read-out: MIC100
Aspergillus fumigatus = assay: Antifungal activity against Aspergillus fumigatus ATTC 26934 after 48 hrs by broth microdilution technique; in short: as §1
Aspergillus niger = assay: Antifungal activity against Aspergillus niger ATCC 9029 after 48 hrs by broth microdilution technique; conditions: ATCC 9029, 48 h; in short: as §1

MIC [1] [µg/mL] | MIC [2] [µg/mL] | MIC (Trichophyton rubrum [3]) [µg/mL] | MIC (Trichophyton rubrum [4]) [µg/mL] | MIC [5] [µg/mL] | MIC (Trichophyton rubrum [6]; read-out: MIC) [µg/mL] | MIC (Trichophyton rubrum [6]; read-out: MIC100) [µg/mL] | MIC [7] [µg/mL] | MIC (Nannizzia gypsea) [µg/mL] | MIC (Candida albicans) [µg/mL] | MIC (Aspergillus flavus) [µg/mL] | MIC (Cryptococcus neoformans) [µg/mL] | MIC [8] [µg/mL] | MIC [9] [µg/mL] | MIC (Trichophyton rubrum [10]) [µg/mL] | MIC (Saccharomyces cerevisiae) [µg/mL] | MIC (Trichophyton rubrum [11]) [µg/mL] | MIC (Aspergillus fumigatus) [µg/mL] | MIC (Aspergillus niger) [µg/mL] | Structure (SMILES)
7.8 (≈ 29.7 µM) | 7.8 (≈ 29.7 µM) | 15.6 (≈ 59.5 µM) | 7.8 (≈ 29.7 µM) | 15.6 (≈ 59.5 µM) | 12.5 (≈ 47.6 µM) | 7.8 (≈ 29.7 µM) | 7.8 (≈ 29.7 µM) | 12.5 (≈ 47.6 µM) | > 250 | > 250 | > 250 | 7.8 (≈ 29.7 µM) | 12.5 (≈ 47.6 µM) | 7.8 (≈ 29.7 µM) | > 250 | 7.8 (≈ 29.7 µM) | > 250 | > 250 | Cc1cc(-c2ccncc2)nc2c(C(C)C)cccc12
7.8 (≈ 33.3 µM) | 7.8 (≈ 33.3 µM) | 15.6 (≈ 66.6 µM) | 7.8 (≈ 33.3 µM) | 31.2 (≈ 133 µM) | 12.5 (≈ 53.3 µM) | 7.8 (≈ 33.3 µM) | 7.8 (≈ 33.3 µM) | 12.5 (≈ 53.3 µM) | > 250 | > 250 | > 250 | 7.8 (≈ 33.3 µM) | 12.5 (≈ 53.3 µM) | 7.8 (≈ 33.3 µM) | > 250 | 7.8 (≈ 33.3 µM) | > 250 | > 250 | Cc1cc(-c2ccncc2)nc2c(C)cccc12
